Assay outcomes as filed in PubChem BioAssay.
Most compounds without a hit are left out; they make up all but 1.9% or so of the library.
DSG3 Ab inh: inhibitors of pemphigus antibody binding to DSG3, primary screen, biochemical, bead-based, flow cytometry, scFv-GFP; Desmoglein-3 (Homo sapiens), P32926; DSG3-coupled beads, scFv-anti-DSG3-GFP binding; stronger effect = lower value; binding (percent of control), % at 10 µM; hit rate 0.48% among 310,000; AID 588358, 2011;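 active = binding more than 3 SD below its plate's average and above zero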
TbMetRS inhib: T. brucei MetRS inhibitors, primary screen, biochemical, luminescence; methionyl-tRNA synthetase (Trypanosoma brucei brucei); purified T. brucei MetRS, ATP depletion, Kinase-Glo luminescence; inhibition, % at 11.9 µM; hit rate 0.4% among 360,000;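 active = inhibition above a per-plate cutoff of the control wells' mean inhibition plus 3 SD, cut at about 5.5% in these data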;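 also: 0% = DMSO wells median and 100% = median of wells with control inhibitor compound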
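Material: parasite MetRS enzyme / Replication: singlicate, one well per compound / Signal: luminescence of leftover ATP / Schedule: 2 h aminoacylation at 25 °C after 15 min preincubation / Medium: HEPES-MgCl2-KCl buffer plus DTT, spermine, BSA, pyrophosphatase / Doses: 11.9 µM single point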
core dimer inh: inhibitors of HCV core protein dimerization, primary screen, biochemical, TR-FRET, high-throughput | inhibition, % at 5 µM | TR-FRET GST/Flag-core106 dimerization, 1536-well | hit rate 0.33% among 300,000;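 active = inhibition above the mean of all tested compounds plus 3 SD, set per screening campaign, cut at about 45% in these data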
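Material: GST/Flag-tagged HCV core106 proteins. Incubation: 4 h, 22.5 °C incubation. Read-out basis: inhibition (%) from 671 over 617 nm ratio. Measured by: TR-FRET, excitation 340 nm, emission 617 and 671 nm.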
NadD inh: inhibitors of S. aureus NadD, primary screen, biochemical, colorimetric, uHTS; hit rate 0.78% among 360,000; purified NadD enzyme, colorimetric absorbance read-out; inhibition, % at 20 µM; AID 602399, 2012; Nicotinate-nucleotide adenylyltransferase NadD (Staphylococcus aureus N315); in the data active = inhibition above about 26%
Rce1 inhib: yeast Rce1p protease inhibitors, primary screen, biochemical, fluorescence, cell-free homogeneous. CAAX prenyl protease 2 (Saccharomyces cerevisiae (strain ATCC 204508 / S288c)), Q03530. yeast membranes, quenched prenylated peptide cleavage fluorescence. calls only. hit rate 0.27% among 290,000. AID 2563, 2010;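 active = fall in fluorescence gain of 50% or more versus controls, with final raw signal at or below 3038400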;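 also: plate controls were neutral control wells for no effect and wells lacking membranes for full effect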
Target sequence (Q03530 whole entry, looked up): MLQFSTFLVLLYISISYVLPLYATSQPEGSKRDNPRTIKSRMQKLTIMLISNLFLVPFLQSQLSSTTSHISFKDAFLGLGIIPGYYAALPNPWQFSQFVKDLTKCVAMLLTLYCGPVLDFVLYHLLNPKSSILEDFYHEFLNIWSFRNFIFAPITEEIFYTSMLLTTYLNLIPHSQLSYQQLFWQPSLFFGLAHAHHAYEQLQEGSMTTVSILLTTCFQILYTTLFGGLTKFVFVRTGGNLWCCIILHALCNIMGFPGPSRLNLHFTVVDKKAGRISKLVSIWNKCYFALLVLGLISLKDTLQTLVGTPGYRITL
TbMetRS confirm: T. brucei MetRS inhibitors, confirmation, biochemical, luminescence. T. brucei MetRS enzyme, luminescence (ATP depletion). inhibition, % at 11.9 µM. AID 624412, 2012. shares compounds with TbMetRS inhib. hit rate 93% among 1,400; in the data active = inhibition above about 7%
Jurkat tox: Jurkat T cell cytotoxicity, cytotoxicity control for T. brucei MetRS inhibitor project, luminescence, high throughput; shares compounds with TbMetRS inhib; Jurkat cells viability, ATP luminescence; inhibition, % at 8.3 µM; hit rate 12% among 1,400; in the data active = inhibition above about 15%;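 also: 0% = vehicle and 100% = reference inhibitor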
TbMetRS FP orth: T. brucei MetRS inhibitors, orthogonal assay for T. brucei MetRS inhibitor project, biochemical, fluorescence polarization. purified T. brucei MetRS. inhibition, % at 11.9 µM. shares compounds with TbMetRS inhib. AID 651607, 2012. hit rate 44% among 1,400; in the data active = inhibition above about 17%;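 also: 0% = vehicle wells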
An asterisk follows results filed as active; i = inactive; ? = inconclusive; . = no result shown.

SMILES | DSG3 Ab inh | TbMetRS inhib | core dimer inh | NadD inh | Rce1 inhib | TbMetRS confirm | Jurkat tox | TbMetRS FP orth
O=C(NCCCc1ccccc1)c1ccc(-n2cncn2)c([N+](=O)[O-])c1 | 103 | 21* | -3 | 1 | i | 58* | -1 | 35*
CN(CC(=O)Nc1ccc(Cl)c(C(F)(F)F)c1)C(=O)c1ccc2c(c1)NC(=O)CS2 | 110 | 6.6* | . | 6 | . | 17* | -4 | 8
Cc1cc(Cn2nc(-c3ccccc3)cc2C(=O)NCc2cccc(Br)c2)on1 | 98 | 54* | -9 | -9 | i | 84* | -4 | 68*
Nc1ccc2c(c1)C(=O)C(=O)c1ccccc1-2 | 95 | 22* | -13 | 6 | i | 15* | 97* | 3
Cc1[nH]c2ccc(Br)cc2c(=O)c1CN1CCCCC1 | 102 | 34* | -6 | 1 | i | 55* | -7 | 27*
N=c1sccn1CC(=O)NCCc1ccc(Cl)cc1Cl | 105 | 16* | -5 | -2 | . | 42* | -5 | 10
O=C(Nc1ccc(S(=O)(=O)N2CCCC2)cc1)c1ccc2c(=O)n3c(nc2c1)CCCCC3 | 101 | 0 | 2 | 1 | i | . | . | .
N#C/C(=C\c1ccc(Sc2nc3ccccc3[nH]2)o1)c1ccccc1 | . | 0 | 11 | 5 | i | . | . | .
COc1ccc(C(CNC(=O)Nc2ccc(Cl)cc2)N2CCN(C)CC2)cc1 (configuration not stated) | 93 | 15* | -5 | -4 | i | 39* | 4 | 17*
O=C(Cn1c2[n+](c3ccc(C(F)(F)F)cc31)CCCCC2)Nc1ccccc1 | 108 | 28* | -6 | 22 | i | 35* | -6 | 17
CC(C)(C)C(=O)Cn1ncc(Cl)c(Cl)c1=O | 104 | -1 | . | 0 | i | . | . | .
O=C1CC(N2CCC(c3nc4ccccc4o3)CC2)C(=O)N1c1cc(Cl)cc(Cl)c1 (configuration not stated) | 101 | 6.0* | 2 | 0 | i | 2 | 3 | -6
O=C(CCNC(=O)c1ccc(Br)o1)NCc1ccccc1Cl | 104 | 0 | -8 | -4 | i | . | . | .
O=C1c2ccccc2C(=O)N1CC(=O)N1c2ccccc2CCc2ccccc21 | ? | 0 | 36 | 1 | i | . | . | .
CCOC(=O)c1cnc(-c2ccccc2)nc1-c1ccccc1 | 108 | 0 | -2 | -3 | i | . | . | .
CC1CCCN(CCCOc2ccc(Br)cc2Cl)C1 (configuration not stated) | 107 | 17* | -2 | -9 | i | 30* | 23* | 11
O=C(CCc1ccc(S(=O)(=O)NC2CCCCC2)cc1)Nc1ccccc1 | 104 | -1 | 2 | -7 | i | . | . | .
COC(=O)c1sc(-c2ccc(Cl)cc2)cc1NC(=O)CSCC(=O)O | 101 | 20* | 11 | -16 | i | 33* | -7 | 24*
O=C(OC(C(=O)c1c[nH]c2ccccc12)c1ccccc1)c1cnccn1 (configuration not stated) | ? | 15* | 1 | -3 | i | 27* | -4 | 17*
Cc1nn(-c2nnc(NCc3ccccc3)nn2)c(C)c1Br | 98 | 0 | -11 | -2 | i | . | . | .
O=C(CN1CCOCC1)Nc1nc2ccc([N+](=O)[O-])cc2s1 | 97 | -1 | -10 | 1 | i | . | . | .
CCC1=Nc2cc(C(=O)NCc3cccnc3)ccc2Sc2ccc(C)cc21 | 88 | 1 | 3 | 4 | i | . | . | .
